Assay results published in PMC7557569 (RSC Medicinal Chemistry, 2020).

Columns and labels:
[1] = system: human umbilical vein endothelial cells (HUVEC); details: HUVEC tube formation; previously developed inhibitors; cited from earlier work
[2] = target: T1, EphA3 (Homo sapiens, UniProt P29320); details: EphA3, DSF; first generation inhibitors; ref 8d; cited from earlier work
T1 sequence (P29320 21-983): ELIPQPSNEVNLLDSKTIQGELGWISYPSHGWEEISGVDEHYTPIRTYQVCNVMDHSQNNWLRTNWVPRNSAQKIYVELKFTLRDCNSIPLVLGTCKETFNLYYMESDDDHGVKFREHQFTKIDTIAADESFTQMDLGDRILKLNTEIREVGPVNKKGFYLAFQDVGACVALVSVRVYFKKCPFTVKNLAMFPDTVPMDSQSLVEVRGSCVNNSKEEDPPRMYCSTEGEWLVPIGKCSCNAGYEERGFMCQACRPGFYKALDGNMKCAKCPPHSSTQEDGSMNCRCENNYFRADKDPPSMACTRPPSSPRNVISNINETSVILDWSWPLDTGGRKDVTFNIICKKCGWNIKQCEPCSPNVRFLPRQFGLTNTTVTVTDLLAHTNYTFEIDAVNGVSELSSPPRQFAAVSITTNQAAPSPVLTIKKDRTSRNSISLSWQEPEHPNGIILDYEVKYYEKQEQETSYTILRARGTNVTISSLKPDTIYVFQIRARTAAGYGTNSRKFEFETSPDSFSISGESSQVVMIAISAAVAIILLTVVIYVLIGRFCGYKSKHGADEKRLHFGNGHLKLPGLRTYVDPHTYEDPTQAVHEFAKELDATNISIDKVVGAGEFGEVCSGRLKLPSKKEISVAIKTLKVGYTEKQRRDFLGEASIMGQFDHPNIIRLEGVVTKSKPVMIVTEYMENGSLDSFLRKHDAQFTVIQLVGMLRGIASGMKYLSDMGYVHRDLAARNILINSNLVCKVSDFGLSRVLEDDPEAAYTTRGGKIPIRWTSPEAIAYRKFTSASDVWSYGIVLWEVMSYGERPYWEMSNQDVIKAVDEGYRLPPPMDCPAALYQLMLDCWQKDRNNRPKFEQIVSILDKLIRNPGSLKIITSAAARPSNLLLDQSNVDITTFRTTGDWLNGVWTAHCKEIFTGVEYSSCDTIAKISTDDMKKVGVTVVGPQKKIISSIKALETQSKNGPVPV

[3] = system: K-562 cell line; experiment: NCI-60 cancer cell line panel, growth inhibition; type: cell-based; details: Homo sapiens, K562
[4] = system: RI-1 cell line xenograft; experiment: Mouse xenograft model with the ABC DLBCL RI-1 cell line; type: in vivo; details: NOD-Scid mice, RI-1 xenograft; for tolerability / general toxicity and body weight: 100 mg kg^-1 IP
Method in brief: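 NOD-Scid mice were inoculated subcutaneously with RI-1 ABC-DLBCL cells (15 × 10^6). They were split into groups of n = 4 given test compound at 100 mg kg−1 IP once every 5 days, or control vehicle. Tumor volume (mm3) and body weight were followed to day 15.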

Structure (SMILES) | inhibition of total branching points [1] | inhibition of total loops [1] | inhibition of tube length [1] | Thermal shift (ΔTm) [2] | GI50 [3] | tolerability / general toxicity and body weight [4] | xenograft tumor size versus control group ([4]; 100 mg kg^-1 IP once every 5 days, day 15)
Cc1ccc(O)cc1-n1c(N)c(C(N)=O)c2nc3ccccc3nc21 [Compound 1] | 23% | 21% | 9% | 11.2 °C | – | – | –
NC(=O)c1c(N)n(-c2ccc(NC(=O)Nc3cccc(C(F)(F)F)c3)cc2)c2nc3ccccc3nc12 [Compound 2] | 9% | 13% | 5% | – | – | – | –
Cc1ccc(-n2nc(C(C)(C)C)cc2NC(=O)Nc2ccc(-n3c(N)c(C(N)=O)c4nc5ccccc5nc43)cc2)cc1 [Compound 8a] | – | – | – | – | 31 nM | very toxic already after the first dose | –
CC(C)(C)c1cc(NC(=O)Nc2ccc(-n3c(N)c(C(N)=O)c4nc5ccccc5nc43)cc2)n(-c2ccc3ncccc3c2)n1 [Compound 8b] | – | – | – | – | < 10 nM | well tolerated with no general toxicity or body-weight loss | three times smaller
